Data as given in ChEMBL document CHEMBL3576826, “New Monocyclic, Bicyclic, and Tricyclic Ethynylcyanodienones as Activators of the Keap1/Nrf2/ARE Pathway and Inhibitors of Inducible Nitric Oxide Synthase” (J Med Chem, 2015).
pIC50: −log10 of the molar value.

Columns and labels:
[1] = molecular target: Kelch-like ECH-associated protein 1/Nuclear factor erythroid 2-related factor 2 (Mus musculus) (UniProt Q60795+Q9Z2X8); experiment: Activation of Keap1/Nrf2/ARE pathway in mouse Hepa-1c1c7 cells assessed as double induction of NQO1 specific activity after 48 hrs by bicinchoninic acid assay; format: cell-based
Outline: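 Hepa1c1c7 cells, 10000 per well, grown 24 h, then exposed to increasing concentrations for 48 h. Lysed; protein by BCA assay; NQO1 specific activity measured. CD = concentration doubling NQO1 specific activity, used as inducer potency. Eight replicate wells per concentration; SD 5–10%.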

[2] = molecular target: T1, Nitric oxide synthase, inducible (Mus musculus, UniProt P29477); experiment: Inhibition of iNOS in LPS-stimulated mouse RAW264.7 cells assessed as inhibition of nitric oxide production after 48 hrs by Griess assay; format: cell-based
T1 sequence (P29477 whole entry): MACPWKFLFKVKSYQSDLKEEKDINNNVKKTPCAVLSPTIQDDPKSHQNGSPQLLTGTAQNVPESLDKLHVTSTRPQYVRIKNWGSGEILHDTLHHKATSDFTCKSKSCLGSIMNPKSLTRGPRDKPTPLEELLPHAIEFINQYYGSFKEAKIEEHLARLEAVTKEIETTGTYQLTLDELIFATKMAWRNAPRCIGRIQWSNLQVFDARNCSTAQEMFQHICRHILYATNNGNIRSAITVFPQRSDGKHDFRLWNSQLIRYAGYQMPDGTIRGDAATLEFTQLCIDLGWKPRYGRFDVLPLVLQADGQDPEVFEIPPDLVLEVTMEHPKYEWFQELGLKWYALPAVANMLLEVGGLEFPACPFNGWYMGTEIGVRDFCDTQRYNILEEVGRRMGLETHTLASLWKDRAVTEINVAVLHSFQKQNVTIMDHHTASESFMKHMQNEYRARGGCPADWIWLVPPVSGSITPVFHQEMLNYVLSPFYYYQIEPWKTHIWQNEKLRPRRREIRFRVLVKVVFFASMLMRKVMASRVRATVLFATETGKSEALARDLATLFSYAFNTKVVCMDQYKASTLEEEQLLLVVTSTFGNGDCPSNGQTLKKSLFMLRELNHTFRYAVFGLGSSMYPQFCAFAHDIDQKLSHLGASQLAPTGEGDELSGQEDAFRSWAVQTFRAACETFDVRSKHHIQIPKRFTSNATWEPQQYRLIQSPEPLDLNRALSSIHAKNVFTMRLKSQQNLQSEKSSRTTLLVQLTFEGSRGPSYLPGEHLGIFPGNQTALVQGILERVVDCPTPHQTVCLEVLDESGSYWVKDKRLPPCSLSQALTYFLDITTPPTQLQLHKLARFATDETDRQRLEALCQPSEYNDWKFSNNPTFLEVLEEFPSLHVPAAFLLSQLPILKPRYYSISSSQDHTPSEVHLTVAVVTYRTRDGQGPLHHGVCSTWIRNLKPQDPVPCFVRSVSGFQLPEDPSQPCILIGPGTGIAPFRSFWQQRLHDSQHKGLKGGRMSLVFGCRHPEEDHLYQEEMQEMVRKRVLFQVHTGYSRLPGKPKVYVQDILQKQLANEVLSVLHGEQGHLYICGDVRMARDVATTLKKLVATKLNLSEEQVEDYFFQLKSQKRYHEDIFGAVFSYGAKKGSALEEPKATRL

Kelch-like ECH-associated protein 1/Nuclear factor erythroid 2-related factor 2 (Mus musculus), sequence (Q60795 whole entry, looked up): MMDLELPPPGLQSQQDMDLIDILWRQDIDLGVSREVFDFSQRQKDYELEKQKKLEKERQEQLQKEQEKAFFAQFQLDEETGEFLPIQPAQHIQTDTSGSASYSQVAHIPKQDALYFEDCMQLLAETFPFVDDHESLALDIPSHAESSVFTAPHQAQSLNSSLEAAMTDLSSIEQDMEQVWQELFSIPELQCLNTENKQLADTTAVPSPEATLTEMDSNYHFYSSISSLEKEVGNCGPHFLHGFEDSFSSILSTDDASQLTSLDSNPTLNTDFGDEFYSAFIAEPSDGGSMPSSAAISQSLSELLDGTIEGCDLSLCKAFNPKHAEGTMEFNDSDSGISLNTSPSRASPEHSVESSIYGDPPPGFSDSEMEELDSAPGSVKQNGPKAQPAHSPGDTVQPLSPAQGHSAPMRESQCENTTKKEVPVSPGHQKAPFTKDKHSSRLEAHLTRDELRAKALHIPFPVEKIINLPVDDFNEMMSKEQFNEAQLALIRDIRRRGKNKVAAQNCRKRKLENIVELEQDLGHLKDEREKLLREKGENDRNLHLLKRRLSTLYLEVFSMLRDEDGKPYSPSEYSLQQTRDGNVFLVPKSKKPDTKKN
Kelch-like ECH-associated protein 1/Nuclear factor erythroid 2-related factor 2 (Mus musculus), sequence (Q9Z2X8 whole entry, looked up): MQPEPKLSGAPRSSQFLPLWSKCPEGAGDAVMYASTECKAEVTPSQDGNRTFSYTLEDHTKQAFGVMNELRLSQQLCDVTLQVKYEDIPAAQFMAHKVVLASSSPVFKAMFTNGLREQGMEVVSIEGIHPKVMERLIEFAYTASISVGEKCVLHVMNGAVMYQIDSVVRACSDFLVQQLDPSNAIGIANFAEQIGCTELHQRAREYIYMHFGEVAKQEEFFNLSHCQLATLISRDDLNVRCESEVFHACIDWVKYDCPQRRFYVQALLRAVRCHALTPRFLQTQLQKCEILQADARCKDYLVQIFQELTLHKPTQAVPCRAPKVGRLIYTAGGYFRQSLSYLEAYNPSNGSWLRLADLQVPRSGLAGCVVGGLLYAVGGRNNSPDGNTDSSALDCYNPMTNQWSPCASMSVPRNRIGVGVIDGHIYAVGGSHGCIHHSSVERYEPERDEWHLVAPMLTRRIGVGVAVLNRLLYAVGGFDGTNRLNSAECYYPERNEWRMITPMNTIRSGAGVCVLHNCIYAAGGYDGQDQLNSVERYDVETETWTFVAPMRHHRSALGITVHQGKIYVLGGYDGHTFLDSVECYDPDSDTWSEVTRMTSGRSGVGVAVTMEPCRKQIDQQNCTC

Compound	CD [1] [nM]	pIC50 ([2]; raw264.7)	pIC50 [2]
C#CC12C=C(C#N)C(=O)C=C1C(C)(C)CC2 (stereo not drawn)	100	6.70	
C#CC1(C#C)C=CC(=O)C(C#N)=C1	180	6.68	
C#CC12C=C(C#N)C(=O)C=C1c1c(Br)cccc1CC2 (stereo not drawn)	1300	6.19	
C#CC1(C=C)C=CC(=O)C(C#N)=C1 (stereo not drawn)	20	7.80	
C#CC12C=C(C#N)C(=O)C=C1c1ccccc1CC2 (stereo not drawn)	150		
C#CC12C=C(C#N)C(=O)C=C1c1c(Cl)cccc1C2 (stereo not drawn)	130	6.10	
C[S+]([O-])CCCCN=C=S (stereo not drawn) [SULFORAPHANE]	200		6.40
C#CC1(C)C=C(C#N)C(=O)c2ccccc21 (stereo not drawn)	220		
C#CC1(C)C=CC(=O)C(C#N)=C1 (stereo not drawn)	21	7.74	
C#CC1(CC)C=CC(=O)C(C#N)=C1 (stereo not drawn)	42		
C#CC12C=C(C#N)C(=O)C=C1c1c(C)cccc1CC2 (stereo not drawn)	1800	6.03	
C#CC12C=C(C#N)C(=O)C=C1c1ccccc1C2 (stereo not drawn)	41	6.42	
C#CC12C=C(C#N)C(=O)C=C1CCC2 (stereo not drawn)	56	6.80	
C#C[C@]12C=C(C#N)C(=O)C=C1[C@@]1(C)C=C(C#N)C(=O)C(C)(C)[C@@H]1CC2 (racemic)	0.9	9.00	
CC1(C)CC[C@]2(C(=O)O)CC[C@]3(C)[C@H](C(=O)C=C4[C@@]5(C)C=C(C#N)C(=O)C(C)(C)[C@@H]5CC[C@]43C)[C@@H]2C1 [BARDOXOLONE]	2.3	7.64	
C#CC12C=C(C#N)C(=O)C=C1c1c(Cl)cccc1CC2 (stereo not drawn)	900		
